In the library only some 4.7% were active in any assay of this set; here they are far more common.
NR3A LBD binder = binders of NR3A ligand-binding domain, primary screen, biophysical, differential scanning fluorimetry, uHTS; Glutamate receptor ionotropic, NMDA 3A (GRIN3A) ligand-binding domain; NR3A LBD differential scanning fluorimetry, Tm shift; 0% = protein alone, 100% = glycine-bound protein; Tm shift relative to glycine control, % at 25 µM; actives 2.5% (n = 340,000); AID 1259313, 2017;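 active means melting temperature shift of at least 10% of the positive control shift, at one fixed dose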
ADAM10 inh = human ADAM10 inhibitors, primary screen, biochemical, QFRET, HTS; actives 0.62% (n = 370,000); Disintegrin and metalloproteinase domain-containing protein 10 (Homo sapiens), O14672; recombinant ADAM10, EDANS/DABCYL FRET peptide cleavage, 3 h; inhibition, % at 7 µM;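 active means inhibition above a per-campaign cutoff equal to the mean of compounds falling between control-based bounds plus 3 SD, cut at about 20% in these data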;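 further: 0% = DMSO wells while the 100% control is not disclosed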
MPTP inh = mitochondrial permeability transition pore inhibitors, primary screen, biochemical, isolated mouse mitochondria, absorbance; Ca2+ swelling absorbance, 30 min; inhibition, % at 10 µM; actives 1.4% (n = 360,000);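 active means inhibition of 50% or more, scaled per plate between neutral and stimulator controls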;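 further: 0% = DMSO wells given calcium and 100% = 1 mM EGTA wells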
SKN-1 block = suppressors of acrylamide-induced Pgst-4::GFP reporter in worms, primary screen, SKN-1 inhibitor project, whole organism, uHTS, GFP/RFP fluorescence ratio, strain VP596. C. elegans VP596 Pgst-4::GFP/RFP ratio, 24 h. inhibition, % at 21.8 µM. actives 0.49% (n = 360,000). AID 624304, 2012;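 active means interference check ratio from 0.5 to 1.5 plus GFP to RFP signal ratio inhibition reaching or exceeding a fixed threshold, cut at about 30% in these data, passing the limit was not always enough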
MT1-MMP act inh = blockers of MT1-MMP proenzyme processing, primary screen, HT1080 RFP-PRO-GFP cells, GFP/RFP fluorescence; GFP/RFP ratio change, % at 20 µM; actives 0.061% (n = 360,000); GFP/RFP ratio fluorescence, overnight; percent of plate control window, DMSO zero; AID 651647, 2012; Matrix metalloproteinase-14 (Homo sapiens), P50281;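 active means GFP/RFP ratio change of at least 30% with cell ATP level not reduced by more than half and red fluorescence within 50% of control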
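system = RFP-PRO-GFP reporter HT1080 cells | dosing = 20 µM single dose, 1% DMSO | timing = overnight cell settling, then overnight compound exposure, 37 °C, 5% CO2 | read-out basis = GFP/RFP fluorescence ratio | controls = DMSO and RFP-L50D-GFP cell wells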
ADAM17 inh = ADAM17 inhibitors, primary screen, biochemical, QFRET | Disintegrin and metalloproteinase domain-containing protein 17 (Homo sapiens), P78536 | recombinant ADAM17, EDANS/DABCYL FRET peptide cleavage | inhibition, % at 6.95 µM | actives 0.83% (n = 370,000) | AID 720648, 2013;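 active means inhibition above the mean of compounds lying between control limits plus 3 SD, set per campaign, cut at about 8.5% in these data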;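 further: 0% = DMSO-only wells as the low control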
Target sequence (P78536 215-824 limits assumed): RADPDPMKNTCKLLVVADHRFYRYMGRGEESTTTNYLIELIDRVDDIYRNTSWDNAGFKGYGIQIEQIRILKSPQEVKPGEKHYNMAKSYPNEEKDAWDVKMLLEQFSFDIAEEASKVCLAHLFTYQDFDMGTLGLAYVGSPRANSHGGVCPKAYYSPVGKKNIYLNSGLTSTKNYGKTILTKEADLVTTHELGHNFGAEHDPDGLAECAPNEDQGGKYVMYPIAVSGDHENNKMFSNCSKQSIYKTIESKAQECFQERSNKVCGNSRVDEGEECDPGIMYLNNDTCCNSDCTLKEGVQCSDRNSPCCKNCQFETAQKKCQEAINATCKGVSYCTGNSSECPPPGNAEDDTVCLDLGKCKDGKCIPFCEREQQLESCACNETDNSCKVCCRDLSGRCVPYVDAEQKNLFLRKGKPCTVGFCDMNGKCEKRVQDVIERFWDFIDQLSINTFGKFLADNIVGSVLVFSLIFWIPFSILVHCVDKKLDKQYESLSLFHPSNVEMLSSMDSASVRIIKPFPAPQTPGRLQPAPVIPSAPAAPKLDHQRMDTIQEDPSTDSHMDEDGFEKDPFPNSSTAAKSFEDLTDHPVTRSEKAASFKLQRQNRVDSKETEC
MPTP counter = fluorescence retest of MPTP screen hits in isolated mitochondria, single concentration. inhibition, % at 10 µM. shares compounds with MPTP inh. actives 78% (n = 5,000). membrane potential, Rhodamine 123 fluorescence. AID 624504, 2012; in the data active means inhibition above about 22%;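 further: 0% = DMSO vehicle and 100% = positive control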
MPTP swell DR = mitochondrial permeability transition pore inhibitors, dose response, biochemical, absorbance, uHTS hits; shares compounds with MPTP inh; isolated mitochondria swelling; IC50, µM; actives 58% (n = 780); AID 651561, 2012; in the data active means IC50 below about 20 µM
MPTP counter DR = fluorescent counter-screen in isolated mitochondria, dose response, counter-screen for MPTP inhibitor project, biochemical, fluorescence, uHTS hits | shares compounds with MPTP inh | isolated mitochondria counterscreen, fluorescence read-out | IC50, µM | actives 49% (n = 780); in the data active means IC50 below about 80 µM
* hit, by the source's call; i = inactive; nt = no result given.

SMILES | NR3A LBD binder | ADAM10 inh | MPTP inh | SKN-1 block | MT1-MMP act inh | ADAM17 inh | MPTP counter | others
CCN(C[C@H]1N[C@@](CC)(C(=O)OC)[C@H]2C(=O)N(C)C(=O)[C@@H]12)S(=O)(=O)c1ccc(C(F)(F)F)cc1 | 1 | -18 | -2 | 12 | 2 | -3 | nt
CC(C)c1cccc(-c2csc(C(C)(O)c3ccncc3)n2)c1 (configuration not stated) | nt | 7 | 95* | 0 | -21 | 0 | 89*
O=C(CCSc1ccc(Cl)c(Cl)c1)NC12CC3CC(CC(C3)C1)C2 | -10 | 11 | 52* | -6 | -1 | 6 | 45*
Cc1ccc(OCC(=O)Nc2ccncc2)cc1C | nt | -14 | 14 | 9 | 2 | -5 | nt
NCCCn1c(C(=O)c2ccc(Cl)cc2)c2ccc(C(F)(F)F)cc2[n+]1[O-] | 1 | -4 | 65* | 6 | 5 | -1 | -18 | MPTP swell DR=8.7*;MPTP counter DR=>80
N#Cc1ccccc1NC(=O)C1SC(=Nc2ccccc2)C(C(=O)Nc2ccc(Cl)cc2)=C1N (configuration not stated) | 22* | 37* | 62* | 6 | -17 | 16* | 65*
Fc1ccccc1-c1csc(-c2cccnc2)n1 | 2 | 1 | 0 | 25 | nt | 0 | nt
O=C(OCCN1C(=O)c2cccc3c(N4CCOCC4)ccc(c23)C1=O)c1ccc(Cl)cc1 | 7 | -32 | 0 | -11 | -145 | -9 | nt
COc1ccc(S(=O)(=O)N2CCOCC2)cc1NC(=O)Cc1cccs1 | 1 | -5 | 0 | -13 | 2 | -12 | nt
COC(=O)c1sccc1NC(=O)COc1cccc(C)c1 | 0 | -10 | 3 | -5 | -3 | -6 | nt
Cc1ccc(C(=O)NN2C(=O)C3C4C=CC(C5CC45)C3C2=O)cc1 (configuration not stated) | -1 | -1 | 0 | -10 | -4 | -6 | nt
O=C(c1ccc(O)cc1)c1ccc(C(=O)c2ccc(O)cc2)cc1 | -3 | 4 | 69* | 4 | -13 | 1 | 34*
CC1CCN(c2nc3nonc3nc2Nc2ccc(F)cc2)CC1 | -7 | 11 | 73* | 16 | -11 | 3 | 75*
FC(F)(F)c1cnc(N2CCCN(C(=S)Nc3ccccc3)CC2)c(Cl)c1 | 1 | 10 | 70* | 1 | 10 | 0 | 51*
O=C(CSc1nc2ccc([N+](=O)[O-])cc2[nH]1)NC1CCCCCC1 | -3 | 5 | 95* | -7 | -7 | 8 | 80*
Cc1ccc2c(c1)[C@H]1[C@H](CO2)[C@H](c2ccccc2)[C@]2(C)C(=O)N(Cc3ccc(F)cc3)CC(=O)N12 | -2 | 15 | 0 | 5 | -89 | 1 | nt
Cc1cccc(-c2noc(CNC(=O)COc3ccccc3C)n2)c1 | -1 | 8 | 2 | 5 | -8 | -2 | nt
CC(C)CN1C(=O)C(NC(=O)C2CC2)(C(F)(F)F)C2=C1CC(C)(C)CC2=O (configuration not stated) | 0 | -6 | 1 | 7 | -3 | -2 | nt
O=C(/C=C/C(Cl)(Cl)Cl)Nc1ccc(Cl)cc1 | -10 | 2 | 96* | 20 | -13 | 0 | 102*
CN1/C(=C\C(=O)Nc2ccc(Cl)cc2)C(C)(C)c2ccccc21 | 2 | 9 | 79* | 28 | 5 | 5 | 70*
Cn1ncc(Br)c1NC(=O)Nc1ccc(OC(F)(F)F)cc1 | -6 | 8 | 89* | 5 | 4 | 1 | 85*
CSc1nnc(N2C(=O)C(O)=C(C(=O)c3ccc(C)o3)C2c2ccc(C)cc2)s1 (configuration not stated) | 2 | -19 | -1 | -11 | -46 | -5 | nt
CC1(C)Cc2ccccc2-c2nc(-c3ccccc3)oc(=O)c21 | 4 | 6 | 70* | 0 | -3 | -1 | -4 | MPTP swell DR=7.6*;MPTP counter DR=>80
N#CCSc1nc2cc(C(=O)N3CCC(C(N)=O)CC3)ccc2c2nc3ccccc3n12 | -5 | nt | 8 | 21 | -5 | nt | nt
COc1cc(-c2nnn(CC(=O)NC3CCS(=O)(=O)C3)n2)ccc1OCc1ccccc1 (configuration not stated) | 1 | 7 | -1 | 13 | 1 | -3 | nt
SMILES | NR3A LBD binder | ADAM10 inh | MPTP inh | SKN-1 block | MT1-MMP act inh | ADAM17 inh | MPTP counter | others
O=C(COc1ccc2ccccc2c1Br)Nc1ccncc1 | 14* | -10 | 92* | 7 | -5 | 4 | 82*
C=CCn1c(SCN2C(=O)c3ccccc3C2=O)nc2ccc(Cl)cc2c1=O | -3 | 0 | 90* | -2 | -8 | 3 | 90*
CC(=O)Nc1ccc(Nc2nccc(C)n2)cc1 | nt | -5 | 0 | 4 | -1 | -4 | nt
c1ccc(CC2CCN(c3ncnc4sccc34)CC2)cc1 | 1 | 8 | 100* | 2 | -8 | 5 | 98*
COc1ccc(-c2nnc(SCC(=O)Nc3cccc(Cl)c3)o2)cc1 | 9 | 6 | 10 | 3 | 0 | 0 | nt
COc1ccccc1CCNC(=O)C(C)n1nc(C)c2c(C)n(-c3ccccc3)nc2c1=O (configuration not stated) | 2 | 1 | 2 | 10 | -1 | 1 | nt
COC(=O)c1ccc(NC(=S)NC2CCCCC2C)cc1 (configuration not stated) | -5 | 6 | 98* | -15 | 5 | 3 | 94*
COc1ccc(NC(=S)NC(NC(=O)c2cccc(Cl)c2)C(Cl)(Cl)Cl)c([N+](=O)[O-])c1 (configuration not stated) | 13* | 13 | 92* | 19 | 6 | 4 | 51*
